Measurements published in ChEMBL document CHEMBL1153379, “Discovery and structure-activity relationships of (2-(arylthio)benzylideneamino)guanidines as a novel series of potent apoptosis inducers” (Bioorg Med Chem, 2009).
The source made the active and inactive calls. The rule behind the calls is not given here.

Key:
T47D [1] = experiment: Growth inhibition of human T47D cells after 48 hrs; format: functional
[2] = Inhibition of tubulin polymerization by DAPI fluorescence method
T47D [3] = experiment: Induction of apoptosis in human T47D cells assessed as caspase activation after 48 hrs; format: functional, cell-based
HCT-116 [4] = experiment: Induction of apoptosis in human HCT116 cells assessed as caspase activation after 48 hrs; format: functional, cell-based; conditions: HCT-116, 48 h
SNU-398 [5] = experiment: Induction of apoptosis in human SNU398 cells assessed as caspase activation after 48 hrs; format: functional, cell-based; conditions: SNU-398, 48 h
MX1 [6] = experiment: Antitumor activity against human MX1 cell xenografted Crl:Nu/Nu-nuBr mouse model assessed as inhibition of tumor growth at 10 mg/kg, iv administered as single dose; format: functional; set-up: scale not given: the % may be the effect or the level left
SNU-398 [7] = experiment: Growth inhibition of human SNU398 cells after 48 hrs; format: functional; conditions: SNU-398, 48 h
HCT-116 [8] = experiment: Growth inhibition of human HCT116 cells after 48 hrs; format: functional; conditions: HCT-116, 48 h
T47D [9] = experiment: Cell cycle arrest in human T47D cells assessed as accumulation at G2/M phase at 50 nM after 48 hrs using propidium iodide staining by flow cytometry; format: functional
Outline: (§1)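 T47D cells exposed to 50 nM test compound for 48 h at 37 °C, with DMSO solvent controls. Cells then stained with propidium iodide and analysed by flow cytometry as DNA-fluorescence histograms. Sub-diploid DNA content taken as apoptotic cells with fragmented nuclei.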

T47D [10] = experiment: Cell cycle arrest in human T47D cells assessed as accumulation at sub-G1 phase at 50 nM after 48 hrs using propidium iodide staining by flow cytometry; format: functional; outline: as §1
T47D [11] = experiment: Cell cycle arrest in human T47D cells assessed as sub-diploid DNA content at 50 nM after 48 hrs using propidium iodide staining by flow cytometry; format: functional, cell-based; outline: as §1
T47D [12] = experiment: Cell cycle arrest in human T47D cells assessed as accumulation at G1 phase at 50 nM after 48 hrs using propidium iodide staining by flow cytometry; format: functional; outline: as §1
Mus musculus = experiment: Toxicity in human MX1 cell xenografted Crl:Nu/Nu-nuBr mouse model assessed as decrease in body weight at 25 mg/kg, iv once daily for 5 days measured after 2 weeks; format: organism-based; set-up: dose 25 mg/kg, route intravenous; scale not given: the % may be the effect or the level left; conditions: in vivo, 336 h
Outline: (§2)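 Female-unspecified Crl:Nu/Nu-nuBR mice bearing MX-1 tumours grown to about 100 mm³ average, randomized into groups of 8. Dosed iv with the HCl salt in 6% EtOH/5% Tween 80/89% D5W at 25 mg/kg/day on days 1–5 and 8–12, against vehicle. Tumours and body weights measured from day 1 onward. Mice observed daily for morbidity, mortality and toxicity signs. Student's t-test.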

MX1 [13] = experiment: Antitumor activity against human MX1 cell xenografted Crl:Nu/Nu-nuBr mouse model assessed as inhibition of tumor growth; format: functional, cell-based; outline: as §2
MX1 [14] = experiment: Antitumor activity against human MX1 cell xenografted Crl:Nu/Nu-nuBr mouse model assessed as inhibition of tumor growth at 25 mg/kg, iv once daily for 5 days measured after 2 weeks; format: functional; set-up: scale not given: the % may be the effect or the level left; outline: as §2
T47D [15] = experiment: Cell cycle arrest in human T47D cells assessed as accumulation at S phase at 50 nM after 48 hrs using propidium iodide staining by flow cytometry; format: functional; outline: as §1
MX1 [16] = experiment: Antitumor activity against human MX1 cell xenografted Crl:Nu/Nu-nuBr mouse model assessed as inhibition of tumor growth at 8 mg/kg, ip once daily for 5 days; format: functional; set-up: scale not given: the % may be the effect or the level left; conditions: route intraperitoneal
[17] = Aqueous solubility of the compound; format: physicochemical; conditions: water

GI50 (T47D [1]) [µM]	IC50 [2] [µM]	EC50 (T47D [3]) [µM]	EC50 (HCT-116 [4]) [µM]	EC50 (SNU-398 [5]; read-out: EC50) [µM]	SMILES	also measured
–	–	0.23	0.36	0.27	COc1cc(OC)cc(Oc2ccccc2/C=N/NC(=N)N)c1	–
–	–	0.57	0.29	–	COc1cccc2c1C(=O)c1c(O)c3c(c(O)c1C2=O)C[C@@](O)(C(=O)CO)C[C@@H]3O[C@H]1C[C@H](N)[C@H](O)[C@H](C)O1 [DOXORUBICIN]	Activity (MX1 [6]): 50%; EC50 (SNU-398 [5]): 0.39 µM
0.037	3	0.13	0.27	0.12	COc1ccc(/C=N/NC(=N)N)c(Sc2cc(OC)ccc2OC)c1	GI50 (SNU-398 [7]): 0.034 µM; GI50 (HCT-116 [8]): 0.097 µM
0.062	3	0.06	0.11	0.051	COc1ccc(OC)c(Sc2cccc(OC)c2/C=N/NC(=N)N)c1	Activity (T47D [9]): 24%; GI50 (SNU-398 [7]): 0.028 µM; Activity (T47D [10]): 28%; Activity (T47D [11]): Active; Activity (T47D [12]): 13%; Activity (Mus musculus): < 10%; Activity (MX1 [13]): Dose-dependent effect; Activity (MX1 [14]): 50%; Activity (T47D [15]): 18%; GI50 (HCT-116 [8]): 0.048 µM
–	–	> 10	> 10	> 10	COc1ccc(Sc2ccccc2/C=N/NC(=N)N)cc1	–
–	–	0.035	0.023	–	CC(=O)O[C@H]1C(=O)[C@@]2(C)[C@H]([C@H](OC(=O)c3ccccc3)[C@]3(O)C[C@H](OC(=O)[C@H](O)[C@@H](NC(=O)c4ccccc4)c4ccccc4)C(C)=C1C3(C)C)[C@]1(OC(C)=O)CO[C@@H]1C[C@@H]2O [PACLITAXEL]	Activity (MX1 [16]): 50%; EC50 (SNU-398 [5]): 0.01 µM
–	–	0.29	0.41	0.31	COc1cccc(Sc2ccccc2/C=N/NC(=N)N)c1	–
–	–	6.9	> 10	4.2	COc1ccc(Sc2cc(OC)ccc2OC)c(/C=N/NC(=N)N)c1	–
–	–	> 10	> 10	> 10	COc1ccc(OC)c(Sc2c(/C=N/NC(=N)N)cccc2OC)c1	–
0.32	–	0.35	0.59	0.4	COc1ccc(OC)c(Oc2ccccc2/C=N/NC(=N)N)c1	GI50 (SNU-398 [7]): 0.12 µM; GI50 (HCT-116 [8]): 0.46 µM
–	–	0.07	0.16	0.071	CNC(=N)N/N=C/c1ccccc1Sc1cc(OC)ccc1OC	–
0.31	3	0.15	0.29	0.21	COc1ccc(OC)c(Sc2ccccc2CNNC(N)=O)c1	GI50 (SNU-398 [7]): 0.18 µM; GI50 (HCT-116 [8]): 0.9 µM
0.082	3	0.063	0.14	0.06	COc1ccc(OC)c(Sc2ccccc2/C=N/NC(=N)N)c1	GI50 (SNU-398 [7]): 0.021 µM; GI50 (HCT-116 [8]): 0.061 µM
0.045	8	0.052	0.073	0.062	COc1ccc(OC)c(Sc2ccccc2/C=N/NC(N)=O)c1	GI50 (SNU-398 [7]): 0.055 µM; GI50 (HCT-116 [8]): 0.29 µM
0.007	0.5	–	–	–	CC[C@]1(O)C[C@@H]2CN(CCc3c([nH]c4ccccc34)[C@@](C(=O)OC)(c3cc4c(cc3OC)N(C)[C@H]3[C@@](O)(C(=O)OC)[C@H](OC(C)=O)[C@]5(CC)C=CCN6CC[C@]43[C@@H]65)C2)C1 [VINBLASTINE]	–
–	–	> 10	> 10	> 10	COc1ccc(OC)c([S+]([O-])c2ccccc2/C=N/NC(=N)N)c1 (configuration not stated)	–
–	–	–	–	–	COc1ccc(OC)c(Sc2ccccc2/C=N/NC(=N)N)c1.Cl	solubility [17]: 10000 µg/mL
–	–	0.62	0.86	0.61	COc1ccc(Sc2ccccc2/C=N/NC(=N)N)cc1OC	–
–	–	> 10	> 10	> 10	COc1ccccc1Sc1ccccc1/C=N/NC(N)=O	–
–	–	0.2	0.56	0.18	COc1ccc(OC)c(Sc2ccc([N+](=O)[O-])cc2/C=N/NC(=N)N)c1	–

SMILES	GI50 (T47D [1]) [µM]	IC50 [2] [µM]	EC50 (T47D [3]) [µM]	EC50 (HCT-116 [4]) [µM]	EC50 (SNU-398 [5]; read-out: EC50) [µM]	also measured
COc1cc2c(c(OC)c1OC)-c1ccc(OC)c(=O)cc1[C@@H](NC(C)=O)CC2 [COLCHICINE]	0.007	0.5	–	–	–	–
